Results published in ChEMBL document CHEMBL1129797, “Dual metalloprotease inhibitors. 6. Incorporation of bicyclic and substituted monocyclic azepinones as dipeptide surrogates in angiotensin-converting enzyme/neutral endopeptidase inhibitors” (J Med Chem, 1996).
pIC50: −log10 of the molar value.

How the values were obtained:
[1] = biological target: T1, Angiotensin-converting enzyme (Oryctolagus cuniculus, UniProt P12822); test: In vitro inhibition of Angiotensin I converting enzyme isolated from rabbit lung extract.; assay type: tissue-based
T1 sequence (P12822 whole entry): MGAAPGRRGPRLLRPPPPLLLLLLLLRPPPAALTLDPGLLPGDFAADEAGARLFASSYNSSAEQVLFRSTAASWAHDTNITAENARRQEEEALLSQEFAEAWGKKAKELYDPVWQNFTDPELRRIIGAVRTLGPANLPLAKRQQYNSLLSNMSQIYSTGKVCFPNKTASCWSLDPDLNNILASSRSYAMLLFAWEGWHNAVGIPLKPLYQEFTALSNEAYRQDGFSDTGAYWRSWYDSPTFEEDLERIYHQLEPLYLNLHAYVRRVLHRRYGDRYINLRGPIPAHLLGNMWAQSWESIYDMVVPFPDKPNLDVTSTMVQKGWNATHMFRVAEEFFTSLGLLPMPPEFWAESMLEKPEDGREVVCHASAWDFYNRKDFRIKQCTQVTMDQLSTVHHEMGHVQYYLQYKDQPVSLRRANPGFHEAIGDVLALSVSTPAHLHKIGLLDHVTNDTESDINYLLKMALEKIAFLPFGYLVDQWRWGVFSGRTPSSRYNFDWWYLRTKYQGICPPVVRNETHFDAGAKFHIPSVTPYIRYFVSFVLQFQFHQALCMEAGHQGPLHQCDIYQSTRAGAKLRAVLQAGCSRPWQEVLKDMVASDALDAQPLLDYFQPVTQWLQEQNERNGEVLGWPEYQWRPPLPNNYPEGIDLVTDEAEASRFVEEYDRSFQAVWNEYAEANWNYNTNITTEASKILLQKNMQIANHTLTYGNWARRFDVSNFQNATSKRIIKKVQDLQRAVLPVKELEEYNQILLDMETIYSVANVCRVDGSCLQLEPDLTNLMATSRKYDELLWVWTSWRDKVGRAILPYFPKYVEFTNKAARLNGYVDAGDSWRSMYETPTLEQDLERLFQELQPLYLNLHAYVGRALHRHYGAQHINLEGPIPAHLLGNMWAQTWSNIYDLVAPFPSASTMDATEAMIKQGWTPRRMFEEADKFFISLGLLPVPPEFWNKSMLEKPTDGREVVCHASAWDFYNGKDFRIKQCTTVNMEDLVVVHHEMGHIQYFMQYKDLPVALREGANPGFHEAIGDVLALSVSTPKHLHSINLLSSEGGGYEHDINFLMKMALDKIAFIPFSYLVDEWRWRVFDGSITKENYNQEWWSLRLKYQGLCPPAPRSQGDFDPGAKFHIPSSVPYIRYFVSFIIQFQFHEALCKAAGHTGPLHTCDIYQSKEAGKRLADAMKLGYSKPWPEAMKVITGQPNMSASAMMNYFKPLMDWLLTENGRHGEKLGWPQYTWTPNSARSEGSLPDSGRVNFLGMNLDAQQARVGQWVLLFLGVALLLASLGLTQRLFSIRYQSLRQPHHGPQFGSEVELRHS
Method in brief: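 Rabbit lung acetone powder extract (1:20 dilution) as enzyme source; spectrophotometric hippuric acid formation from hippuryl-L-histidyl-L-leucine (5 mM final). Final concentrations: 100 mM phosphate buffer pH 8.3, 300 mM NaCl; varied inhibitor concentrations or vehicle. Incubated 30 min at 37 °C. Stopped with 1 N HCl, then ethyl acetate added.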

Neprilysin = biological target: T2, Neprilysin (Rattus norvegicus, UniProt P07861); test: In vitro inhibition of purified rat kidney Neutral endopeptidase.
T2 sequence (P07861 whole entry): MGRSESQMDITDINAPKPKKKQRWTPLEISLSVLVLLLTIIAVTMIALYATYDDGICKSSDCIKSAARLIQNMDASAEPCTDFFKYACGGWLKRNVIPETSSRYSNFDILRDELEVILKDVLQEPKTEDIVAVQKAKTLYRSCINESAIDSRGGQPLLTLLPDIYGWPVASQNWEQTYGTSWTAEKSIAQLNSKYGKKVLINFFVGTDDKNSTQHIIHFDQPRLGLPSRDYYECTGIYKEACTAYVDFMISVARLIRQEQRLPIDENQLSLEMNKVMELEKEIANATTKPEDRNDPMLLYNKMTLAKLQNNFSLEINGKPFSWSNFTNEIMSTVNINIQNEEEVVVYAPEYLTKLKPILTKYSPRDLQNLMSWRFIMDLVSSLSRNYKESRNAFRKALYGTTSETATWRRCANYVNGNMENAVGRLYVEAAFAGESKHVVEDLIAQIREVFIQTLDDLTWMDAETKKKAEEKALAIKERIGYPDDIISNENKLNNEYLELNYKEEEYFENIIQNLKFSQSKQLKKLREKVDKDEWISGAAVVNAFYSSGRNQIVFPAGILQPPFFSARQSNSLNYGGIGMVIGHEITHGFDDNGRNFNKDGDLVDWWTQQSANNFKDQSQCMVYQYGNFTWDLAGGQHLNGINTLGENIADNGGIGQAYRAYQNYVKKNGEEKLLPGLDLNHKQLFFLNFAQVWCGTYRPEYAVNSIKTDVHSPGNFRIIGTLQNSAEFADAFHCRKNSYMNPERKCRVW
Method in brief: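 Rat kidney membrane enzyme solubilized (1% deoxycholate, papain/DTT, 37 °C 90 min), purified by gel filtration and phenyl sepharose. Enzyme in 0.05% Triton X-100 with 50 mM Tris-HCl pH 7.5, preincubated 10 min with inhibitor; 0.5 mM dansyl-Gly-Phe-Arg added. Incubated 37 °C, 30 min; stopped with HCl. Dansyl-Gly extracted into ethyl acetate; fluorescence ex 342/em 510 nm, zero-time corrected, versus no-inhibitor.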

Rattus norvegicus = test: Intravenous effective dose required to inhibit 50% of the AI pressor response in normotensive rats; assay type: functional
Method in brief: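 Conscious male Sprague-Dawley rats (220-240 g), aortic and vena caval catheters, four per assay. Various doses given iv in 5% NaHCO3. AI (310 ng/kg iv) pressor responses taken before dosing and at 2-30 min intervals up to 6 h. Maximum-inhibition time point per dose used for the dose-response curve; ED50 interpolated.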

SMILES	pIC50 [1]	pIC50 (Neprilysin)	ED50 (Rattus norvegicus) [µmol/kg]
O=C(O)CN1CCCC[C@H](NC(=O)[C@@H](S)Cc2ccccc2)C1=O	7.66	7.09	0.84
O=C(N[C@H]1CCC[C@H]2CCC[C@@H](C(=O)O)N2C1=O)[C@@H](S)Cc1ccccc1	7.96	7.60	0.12
CCC[C@@H]1CCC[C@H](NC(=O)[C@@H](S)Cc2ccccc2)C(=O)N1CC(=O)O	7.85	6.33	–
O=C(O)CN1C(=O)[C@@H](NC(=O)[C@@H](S)Cc2ccccc2)CCC[C@@H]1CC1CC1	7.64	6.85	–
CC(C)[C@@H](C(=O)O)N1CCCC[C@H](NC(=O)[C@@H](S)Cc2ccccc2)C1=O	6.04	6.00	–
C[C@@H](C(=O)O)N1CCCC[C@H](NC(=O)[C@@H](S)Cc2ccccc2)C1=O	7.59	7.04	1.22
O=C(N[C@H]1CCC[C@H]2CC[C@@H](C(=O)O)N2C1=O)[C@@H](S)Cc1ccccc1	8.30	7.74	0.06
CCC[C@H]1CCC[C@H](NC(=O)[C@@H](S)Cc2ccccc2)C(=O)N1CC(=O)O	7.96	7.40	0.06
C[C@@H]1CCC[C@H](NC(=O)[C@@H](S)Cc2ccccc2)C(=O)N1CC(=O)O	7.80	6.83	–
C[C@H](NC(=O)[C@@H](S)Cc1ccccc1)C(=O)N1CCC[C@H]1C(=O)O	–	–	0.06
O=C(N[C@H]1CCCCN([C@@H](Cc2ccccc2)C(=O)O)C1=O)[C@@H](S)Cc1ccccc1	6.32	7.49	–
CCC[C@H]1CCC[C@H](NC(=O)[C@@H](S)Cc2ccccc2)C(=O)N1[C@@H](C)C(=O)O	8.30	7.77	0.12
O=C(O)CN1C(=O)[C@@H](NC(=O)[C@@H](S)Cc2ccccc2)CCC[C@@H]1CCO	7.60	7.51	0.08
O=C(O)CN1C(=O)[C@@H](NC(=O)[C@@H](S)Cc2ccccc2)CCC[C@@H]1C1CCCC1	7.77	5.78	–
C[C@H]1CCC[C@H](NC(=O)[C@@H](S)Cc2ccccc2)C(=O)N1CC(=O)O	8.10	7.31	0.11
C=CC[C@H]1CCC[C@H](NC(=O)[C@@H](S)Cc2ccccc2)C(=O)N1CC(=O)O	8.15	7.19	0.04
CC(C)C[C@H]1CCC[C@H](NC(=O)[C@@H](S)Cc2ccccc2)C(=O)N1CC(=O)O	8.00	5.78	–
CCC[C@H]1CCC[C@H](NC(=O)[C@@H](S)Cc2ccccc2)C(=O)N1[C@@H](CC)C(=O)O	7.60	7.07	–
O=C(O)CN1C(=O)[C@@H](NC(=O)[C@@H](S)Cc2ccccc2)CCc2ccccc21	7.92	8.22	0.02
